Tests used:
[1] = molecular target: T1, Gonadotropin-releasing hormone receptor (Homo sapiens) (UniProt P30968); assay: Displacement of [125I]-(D-Trp6)LHRH from human recombinant GnRH receptor at 10 uM
T1 sequence (whole entry): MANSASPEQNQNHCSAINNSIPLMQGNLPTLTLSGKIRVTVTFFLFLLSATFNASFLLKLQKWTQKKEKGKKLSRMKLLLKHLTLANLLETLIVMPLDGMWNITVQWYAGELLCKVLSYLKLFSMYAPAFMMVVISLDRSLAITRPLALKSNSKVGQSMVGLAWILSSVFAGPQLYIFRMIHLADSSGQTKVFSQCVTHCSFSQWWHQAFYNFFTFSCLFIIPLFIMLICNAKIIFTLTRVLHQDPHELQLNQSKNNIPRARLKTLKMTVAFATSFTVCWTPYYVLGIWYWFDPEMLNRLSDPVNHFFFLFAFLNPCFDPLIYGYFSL
Method in brief: (§1)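 Membranes from recombinant cells expressing human or rat GnRH receptor, made in 25 mM Tris-Cl pH 7.4 with 0.1% sodium azide and 0.1% BSA. 50 μg protein incubated with about 50,000 cpm 125I-(D-Trp6)-LHRH for 2 h at 4 °C, with increasing unlabeled competitor. Filtered on BSA-presoaked glass-fiber filters, washed twice, counted by gamma counter. Percent inhibition and IC50 derived.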

[2] = molecular target: T2, Gonadotropin-releasing hormone receptor (Homo sapiens, UniProt P30968); assay: Displacement of [125I]-(D-Trp6)LHRH from human recombinant GnRH receptor; method in brief: as §1
T2 sequence (P30968 whole entry): T1 sequence (whole entry)

[3] = molecular target: T3, Gonadotropin-releasing hormone receptor (Rattus norvegicus, UniProt P30969); assay: Displacement of [125I]-(D-Trp6)LHRH from rat recombinant GnRH receptor; method in brief: as §1
T3 sequence (P30969 whole entry): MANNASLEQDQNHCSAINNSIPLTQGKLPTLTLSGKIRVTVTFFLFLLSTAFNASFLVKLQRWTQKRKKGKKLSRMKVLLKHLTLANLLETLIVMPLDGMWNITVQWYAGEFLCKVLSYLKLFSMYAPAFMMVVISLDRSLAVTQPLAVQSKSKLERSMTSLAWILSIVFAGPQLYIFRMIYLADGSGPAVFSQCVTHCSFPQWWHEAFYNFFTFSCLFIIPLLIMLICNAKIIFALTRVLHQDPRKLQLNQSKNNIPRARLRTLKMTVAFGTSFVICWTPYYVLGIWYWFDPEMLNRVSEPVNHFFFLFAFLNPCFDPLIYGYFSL

[4] = molecular target: T2, Gonadotropin-releasing hormone receptor; assay: Antagonist activity at human recombinant GnRH receptor assessed as reduction in (D-Trp6)LHRH-induced myo-(1,2)-[3H]inositol production; format: functional
Method in brief: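 Recombinant cells expressing human GnRH receptor, pre-labeled with myo-(1,2)-3H-inositol, incubated 1 h in medium with lithium chloride and D-Trp6-LHRH, with or without antagonist. Cells then lysed and labeled inositol phosphates separated from inositol by […] and counted. Run in triplicate, repeated in three independent experiments; IC50 derived.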

[5] = molecular target: T3, Gonadotropin-releasing hormone receptor; assay: Antagonist activity at […] GnRH receptor in CO2 asphyxiated rat primary pituitary cells assessed as reduction in (D-Trp6)LHRH-induced LH release; format: functional, cell-based, Pituitary gland cell
Method in brief: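 Anterior pituitaries from adult rats were minced, dissociated and plated at 30,000 cells/well in DMEM with 25 mM Hepes and 10% FBS, then cultured 72 h at 37 °C, 5% CO2. After washing, cells were treated 3 h in 0.1% BSA medium with an antagonist dose response plus an ED50 concentration of D-Trp6-LHRH. LH in medium measured by RIA; cell toxicity checked by CellTiter-Glo.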

[6] = molecular target: T4, 5-hydroxytryptamine receptor 1A (Homo sapiens, UniProt P08908); assay: Binding affinity to human 5HT1A receptor
T4 sequence (P08908 whole entry): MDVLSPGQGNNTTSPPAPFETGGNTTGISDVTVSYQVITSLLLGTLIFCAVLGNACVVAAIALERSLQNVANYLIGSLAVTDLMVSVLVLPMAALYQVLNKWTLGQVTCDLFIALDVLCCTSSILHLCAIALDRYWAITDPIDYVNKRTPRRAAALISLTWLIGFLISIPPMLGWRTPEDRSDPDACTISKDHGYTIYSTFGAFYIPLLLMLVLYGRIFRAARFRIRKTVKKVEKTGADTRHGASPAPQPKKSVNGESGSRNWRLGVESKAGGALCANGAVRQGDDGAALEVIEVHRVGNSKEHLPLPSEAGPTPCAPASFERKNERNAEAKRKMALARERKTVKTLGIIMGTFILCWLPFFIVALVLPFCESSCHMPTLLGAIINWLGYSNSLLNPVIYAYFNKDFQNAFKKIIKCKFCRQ

[7] = molecular target: 5-hydroxytryptamine receptor 1B (Homo sapiens, UniProt P28222); assay: Binding affinity to human 5HT1B receptor at 1000 nM
[8] = molecular target: 5-hydroxytryptamine receptor 1D (Homo sapiens, UniProt P28221); assay: Binding affinity to human 5HT1D receptor at 1000 nM
[9] = molecular target: T5, 5-hydroxytryptamine receptor 1A (Homo sapiens) (UniProt P08908); assay: Binding affinity to 5HT1A receptor at 10 uM
T5 sequence (whole entry): T4 sequence (P08908 whole entry)

[10] = molecular target: T6, Alpha-1A adrenergic receptor (Homo sapiens) (UniProt P35348); assay: Binding affinity to alpha1 adrenergic receptor at 10 uM
T6 sequence (whole entry): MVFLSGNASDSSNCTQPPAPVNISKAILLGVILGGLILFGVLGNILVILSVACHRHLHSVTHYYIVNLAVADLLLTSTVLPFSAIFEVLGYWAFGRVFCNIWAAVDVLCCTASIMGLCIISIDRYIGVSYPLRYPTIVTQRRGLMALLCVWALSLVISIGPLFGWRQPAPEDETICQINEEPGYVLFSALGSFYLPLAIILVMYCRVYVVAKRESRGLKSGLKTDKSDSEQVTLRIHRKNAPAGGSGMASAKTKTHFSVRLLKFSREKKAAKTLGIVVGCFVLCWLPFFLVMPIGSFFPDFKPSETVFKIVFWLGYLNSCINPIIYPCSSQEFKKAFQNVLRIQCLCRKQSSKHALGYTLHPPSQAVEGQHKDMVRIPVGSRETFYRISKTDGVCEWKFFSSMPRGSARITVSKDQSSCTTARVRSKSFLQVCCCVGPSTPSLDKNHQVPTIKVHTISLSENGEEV

Chain of 5-hydroxytryptamine receptor 1B (P28222 whole entry): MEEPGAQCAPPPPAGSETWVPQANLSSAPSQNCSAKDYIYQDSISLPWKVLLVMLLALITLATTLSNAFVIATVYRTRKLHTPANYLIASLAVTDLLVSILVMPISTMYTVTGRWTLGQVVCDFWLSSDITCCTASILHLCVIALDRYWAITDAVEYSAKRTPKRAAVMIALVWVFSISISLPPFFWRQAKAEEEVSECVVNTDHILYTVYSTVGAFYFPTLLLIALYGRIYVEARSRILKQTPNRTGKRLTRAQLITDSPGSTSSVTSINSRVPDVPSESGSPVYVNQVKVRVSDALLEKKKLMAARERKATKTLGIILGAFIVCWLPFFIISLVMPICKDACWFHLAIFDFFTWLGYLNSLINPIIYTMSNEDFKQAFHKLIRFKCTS
Chain of 5-hydroxytryptamine receptor 1D (P28221 whole entry): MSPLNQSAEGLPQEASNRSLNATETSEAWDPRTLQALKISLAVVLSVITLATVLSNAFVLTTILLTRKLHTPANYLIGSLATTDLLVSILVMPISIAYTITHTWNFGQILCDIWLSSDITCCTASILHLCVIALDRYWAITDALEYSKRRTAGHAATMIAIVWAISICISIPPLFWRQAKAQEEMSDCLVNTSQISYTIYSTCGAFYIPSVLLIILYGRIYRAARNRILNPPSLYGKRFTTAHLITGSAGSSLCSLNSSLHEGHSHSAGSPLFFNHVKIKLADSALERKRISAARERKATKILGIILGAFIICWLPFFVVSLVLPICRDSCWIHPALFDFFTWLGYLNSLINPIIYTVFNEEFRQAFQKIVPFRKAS

SMILES	Activity [1] [%]	IC50 [2] [nM]	IC50 [3] [nM]	IC50 [4] [nM]	also measured
FC(F)(F)c1nc2cccc(OCCN3CCN(c4cccc5[nH]c(=S)[nH]c45)CC3)c2[nH]1	42	–	–	–	–
FC(F)(F)c1nc2c(N3CCN(CCc4cccc5nc(C(F)(F)F)[nH]c45)CC3)cccc2[nH]1	26	–	–	–	–
CC(C)(C)c1ccc(-c2nc3c(N4CCN(Cc5ccc6[nH]c(=O)c(=O)[nH]c6c5)CC4)cccc3[nH]2)cc1	–	4.9	40	1.7	IC50 [5]: 25 nM
FC(F)(F)c1nc2c(N3CCN(CCc4cccc5[nH]c(=S)[nH]c45)CC3)cccc2[nH]1	51	–	–	–	–
FC(F)(F)c1nc2c(N3CCN(Cc4cccc5[nH]c(=S)[nH]c45)CC3)cccc2[nH]1	–	580	51000	3400	–
O=C(COc1cccc2[nH]c(=S)[nH]c12)N1CCN(c2cccc3[nH]c(C(F)(F)F)nc23)CC1	24	–	–	–	–
O=c1[nH]c2cccc(N3CCN(CCOc4cccc5nc(C(F)(F)F)[nH]c45)CC3)c2[nH]1	8	–	–	–	–
FC(F)(F)c1nc2cc(N3CCN(CCOc4cccc5[nH]c(=S)[nH]c45)CC3)ccc2[nH]1	11	–	–	–	–
FC(F)(F)c1nc2c(N3CCN(CCCc4cccc5nc(C(F)(F)F)[nH]c45)CC3)cccc2[nH]1	42	–	–	–	–

The next lines start with results.

Activity [1] [%]	IC50 [2] [nM]	IC50 [3] [nM]	IC50 [4] [nM]	SMILES	also measured
–	1300	–	2800	Cc1ccc(-c2nc3c(N4CCN(CCOc5cccc6[nH]c(=S)[nH]c56)CC4)cccc3[nH]2)cc1	–
1	–	–	–	S=c1[nH]c2cccc(OCCN3CCN(c4cccc5nccnc45)CC3)c2[nH]1	–
–	220	5200	2300	CCc1ccc(-c2nc3c(N4CCN(CCOc5cccc6nc(C(F)(F)F)[nH]c56)CC4)cccc3[nH]2)cc1	–
–	3300	–	–	FC(F)(F)c1nc2c(N3CCN(CCCOc4cccc5[nH]c(=S)[nH]c45)CC3)cccc2[nH]1	Ki [6]: 2.3 nM
–	11000	–	–	S=c1[nH]c2cccc(OCCN3CCN(c4cccc5[nH]c(-c6ccccc6)nc45)CC3)c2[nH]1	–
–	790	21000	4500	FC(F)(F)c1nc2c(N3CCN(CCOc4cccc5[nH]c(=S)[nH]c45)CC3)cccc2[nH]1	Ki ([6]; read-out: Ki): 2.8 nM; IC50 [5]: 76000 nM; inhibition [7]: 67%; inhibition [8]: 67%
–	120	3900	640	CCc1ccc(-c2nc3c(N4CCN(CCOc5cccc6[nH]c(=S)[nH]c56)CC4)cccc3[nH]2)cc1	–
–	120	990	450	CC(C)c1ccc(-c2nc3c(N4CCN(CCOc5cccc6nc(C(F)(F)F)[nH]c56)CC4)cccc3[nH]2)cc1	–
–	6.2	110	14	CC(C)(C)c1ccc(-c2nc3c(N4CCN(Cc5cccc6[nH]c(=S)[nH]c56)CC4)cccc3[nH]2)cc1	Activity [9]: 5%; IC50 [5]: 240 nM; Activity [10]: 7%

From ChEMBL document CHEMBL1157420, “2-phenyl-4-piperazinylbenzimidazoles: orally active inhibitors of the gonadotropin releasing hormone (GnRH) receptor” (Bioorg Med Chem, 2008)
